According to ChEMBL document CHEMBL5247578, “Effective synthesis of benzimidazoles-imidazo[1,2-a]pyrazine conjugates: A comparative study of mono-and bis-benzimidazoles for antitumor activity” (Eur J Med Chem, 2019):

Columns and labels:
Type in all cases: functional
[1] = test system: T47D; experiment: Antiproliferative activity against human T47D cells assessed as cell growth inhibition at 10 uM incubated for 48 hrs by sulforhodamine B assay relative to control
Outline: (§1)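 NCI-60 single-dose screen at 10^-5 M. Cells grown in RPMI 1640 with 5% FBS and 2 mM L-glutamine, plated at 5,000–40,000 cells/well, and preincubated 24 h. Drug (DMSO stock) added and incubated 48 h at 37 °C, 5% CO2. Adherent cells fixed with cold TCA, stained with 0.4% SRB in 1% acetic acid, dye solubilized in 10 mM trizma base, A515 read. Percent growth taken against time-zero and untreated control.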

[2] = test system: TK-10; experiment: Antiproliferative activity against human TK-10 cells assessed as cell growth inhibition at 10 uM incubated for 48 hrs by sulforhodamine B assay relative to control; outline: as §1
[3] = test system: RPMI-8226; experiment: Antiproliferative activity against human RPMI-8226 cells assessed as cell growth inhibition at 10 uM incubated for 48 hrs by sulforhodamine B assay relative to control; outline: as §1
[4] = test system: SW-620; experiment: Antiproliferative activity against human SW620 cells assessed as cell growth inhibition at 10 uM incubated for 48 hrs by sulforhodamine B assay relative to control; outline: as §1
[5] = test system: CAKI-1; experiment: Antiproliferative activity against human CAKI-1 cells assessed as cell growth inhibition at 10 uM incubated for 48 hrs by sulforhodamine B assay relative to control
Outline: (§2)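 Single-dose NCI-60 prescreen at 10^-5 M. Cells in RPMI 1640 with 5% FBS and 2 mM L-glutamine, seeded 5,000–40,000 cells/well with 24 h preincubation, then drug exposure for 48 h at 37 °C under 5% CO2. Growth read by SRB staining of TCA-fixed cells at 515 nm against time-zero and untreated controls. Negative growth values denote cell kill.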

[6] = test system: NCI-H226; experiment: Antiproliferative activity against human NCI-H226 cells assessed as cell growth inhibition at 10 uM incubated for 48 hrs by sulforhodamine B assay relative to control; outline: as §1
[7] = test system: SK-MEL-5; experiment: Antiproliferative activity against human SK-MEL-5 cells assessed as cell growth inhibition at 10 uM incubated for 48 hrs by sulforhodamine B assay relative to control; outline: as §1
[8] = test system: SNB-75; experiment: Antiproliferative activity against human SNB-75 cells assessed as cell growth inhibition at 10 uM incubated for 48 hrs by sulforhodamine B assay relative to control; outline: as §1
[9] = test system: KM12; experiment: Antiproliferative activity against human KM12 cells assessed as cell growth inhibition at 10 uM incubated for 48 hrs by sulforhodamine B assay relative to control; outline: as §1
[10] = test system: IGROV-1; experiment: Antiproliferative activity against human IGROV-1 cells assessed as cell growth inhibition at 10 uM incubated for 48 hrs by sulforhodamine B assay relative to control; outline: as §1
[11] = test system: COLO 205; experiment: Antiproliferative activity against human COLO 205 cells assessed as cell growth inhibition at 10 uM incubated for 48 hrs by sulforhodamine B assay relative to control; outline: as §2
[12] = test system: A549; experiment: Antiproliferative activity against human A549 cells assessed as cell growth inhibition at 10 uM incubated for 48 hrs by sulforhodamine B assay relative to control; outline: as §2
[13] = test system: HCC 2998; experiment: Antiproliferative activity against human HCC 2998 cells assessed as cell growth inhibition at 10 uM incubated for 48 hrs by sulforhodamine B assay relative to control
Outline: (§3)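 NCI-60 one-dose prescreen at 10^-5 M. Cells grown in RPMI 1640 with 5% FBS and 2 mM glutamine, preincubated 24 h, then exposed 48 h at 37 °C. Adherent lines TCA-fixed, SRB-stained, A515 read. Growth percent relative to time-zero and control; negative values mean cell kill.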

[14] = test system: UACC-62; experiment: Antiproliferative activity against human UACC-62 cells assessed as cell growth inhibition at 10 uM incubated for 48 hrs by sulforhodamine B assay relative to control; outline: as §1
[15] = test system: Hs-578T; experiment: Antiproliferative activity against human Hs-578T cells assessed as cell growth inhibition at 10 uM incubated for 48 hrs by sulforhodamine B assay relative to control; outline: as §1
[16] = test system: CCRF-CEM; experiment: Antiproliferative activity against human CCRF-CEM cells assessed as cell growth inhibition at 10 uM incubated for 48 hrs by sulforhodamine B assay relative to control; outline: as §2
[17] = test system: SN12C; experiment: Antiproliferative activity against human SN12C cells assessed as cell growth inhibition at 10 uM incubated for 48 hrs by sulforhodamine B assay relative to control; outline: as §1
[18] = test system: NCI-H460; experiment: Antiproliferative activity against human NCI-H460 cells assessed as cell growth inhibition at 10 uM incubated for 48 hrs by sulforhodamine B assay relative to control; outline: as §1
[19] = test system: NCI-H23; experiment: Antiproliferative activity against human NCI-H23 cells assessed as cell growth inhibition at 10 uM incubated for 48 hrs by sulforhodamine B assay relative to control; outline: as §1
[20] = test system: NCI-H522; experiment: Antiproliferative activity against human NCI-H522 cells assessed as cell growth inhibition at 10 uM incubated for 48 hrs by sulforhodamine B assay relative to control; outline: as §1
[21] = test system: PC-3; experiment: Antiproliferative activity against human PC-3 cells assessed as cell growth inhibition at 10 uM incubated for 48 hrs by sulforhodamine B assay relative to control; outline: as §1
[22] = test system: SK-MEL-28; experiment: Antiproliferative activity against human SK-MEL-28 cells assessed as cell growth inhibition at 10 uM incubated for 48 hrs by sulforhodamine B assay relative to control; outline: as §1
[23] = test system: HOP-92; experiment: Antiproliferative activity against human HOP-92 cells assessed as cell growth inhibition at 10 uM incubated for 48 hrs by sulforhodamine B assay relative to control; outline: as §3
[24] = test system: HOP-62; experiment: Antiproliferative activity against human HOP-62 cells assessed as cell growth inhibition at 10 uM incubated for 48 hrs by sulforhodamine B assay relative to control; outline: as §3
[25] = test system: OVCAR-4; experiment: Antiproliferative activity against human OVCAR-4 cells assessed as cell growth inhibition at 10 uM incubated for 48 hrs by sulforhodamine B assay relative to control; outline: as §1
[26] = test system: SK-OV-3; experiment: Antiproliferative activity against human SK-OV-3 cells assessed as cell growth inhibition at 10 uM incubated for 48 hrs by sulforhodamine B assay relative to control; outline: as §1
[27] = test system: OVCAR-5; experiment: Antiproliferative activity against human OVCAR-5 cells assessed as cell growth inhibition at 10 uM incubated for 48 hrs by sulforhodamine B assay relative to control; outline: as §1
[28] = test system: UACC-257; experiment: Antiproliferative activity against human UACC-257 cells assessed as cell growth inhibition at 10 uM incubated for 48 hrs by sulforhodamine B assay relative to control; outline: as §1
[29] = test system: K562; experiment: Antiproliferative activity against human K562 cells assessed as cell growth inhibition at 10 uM incubated for 48 hrs by sulforhodamine B assay relative to control; outline: as §1
[30] = test system: Malme-3M; experiment: Antiproliferative activity against human Malme-3M cells assessed as cell growth inhibition at 10 uM incubated for 48 hrs by sulforhodamine B assay relative to control; outline: as §1

Compound	inhibition at 10 µM [1] [%]	inhibition at 10 µM [2] [%]	inhibition at 10 µM [3] [%]	inhibition at 10 µM [4] [%]	inhibition at 10 µM [6] [%]	inhibition at 10 µM [7] [%]	inhibition at 10 µM [8] [%]	inhibition at 10 µM [9] [%]	inhibition at 10 µM [10] [%]	inhibition at 10 µM [11] [%]	inhibition at 10 µM [12] [%]	inhibition at 10 µM [14] [%]	inhibition at 10 µM [15] [%]	inhibition at 10 µM [16] [%]	inhibition at 10 µM [17] [%]	inhibition at 10 µM [18] [%]	inhibition at 10 µM [19] [%]	inhibition at 10 µM [20] [%]	inhibition at 10 µM [21] [%]	inhibition at 10 µM [27] [%]	other results
CCc1ccc(-c2cn3ccnc3c(-c3ccc4ncn(Cc5ccccc5)c4c3)n2)cc1	94.8	15.5	55.4	18.8	1.48	47.9	29.3	45.7	25	34.2	45.4	24.9	21.8	49.7	22.5	42	23	45.9	50.4	14.9	inhibition at 10 µM [5]: 47.9%; inhibition at 10 µM [13]: 25.2%; inhibition at 10 µM [22]: 19.1%; inhibition at 10 µM [23]: 36.1%; inhibition at 10 µM [24]: 17.9%; inhibition at 10 µM [25]: 35.1%; inhibition at 10 µM [26]: 0.55%
c1ccc(-c2cn3ccnc3c(-c3ccc4ncn(C5CCCCC5)c4c3)n2)cc1	-11.1	2.26	85.7	9.15	33.9	36.5	44.4	49	11.9	20.7	33.3	65.7	23.8	81.2	28.8	37.8	45.3	58.1	92	7.87	inhibition at 10 µM [28]: 5.22%; inhibition at 10 µM [29]: 70.6%; inhibition at 10 µM [22]: 18%; inhibition at 10 µM [23]: 53.7%; inhibition at 10 µM [25]: 34.5%; inhibition at 10 µM [26]: 7.52%
c1cn2cc(-c3ccc4c(c3)ncn4C3CCCCC3)nc(-c3ccc4ncn(C5CCCCC5)c4c3)c2n1	44.7	–	70.8	–	18.8	36.8	24.8	30.6	8.51	6.71	25.3	29.3	23.6	46.1	20.5	11.9	20.5	28.5	45	1.44	inhibition at 10 µM [5]: 15.9%; inhibition at 10 µM [28]: 14.9%; inhibition at 10 µM [30]: 5.14%; inhibition at 10 µM [13]: 15.5%; inhibition at 10 µM [29]: 38.5%; inhibition at 10 µM [24]: 16.8%
c1cn2cc(-c3ccc4ncn(C5CCCCC5)c4c3)nc(-c3ccc4ncn(C5CCCCC5)c4c3)c2n1	54.9	14.4	89.1	35.6	46.7	55.7	25.4	63.5	60.8	22.4	57.6	51.9	43.3	78.5	42.7	53	28.2	49.4	64.2	7.18	inhibition at 10 µM [5]: 54.6%; inhibition at 10 µM [28]: 35.5%; inhibition at 10 µM [30]: 7.04%; inhibition at 10 µM [13]: 17.7%; inhibition at 10 µM [29]: 69.8%; inhibition at 10 µM [22]: 24.4%; inhibition at 10 µM [24]: 42.6%; inhibition at 10 µM [25]: 22.8%; inhibition at 10 µM [26]: 14.8%
